# Measured values published in ChEMBL document CHEMBL1131289, “2-Nitrophenylcarbamoyl-(S)-prolyl-(S)-3-(2-naphthyl)alanyl-N-benzyl-N - methylamide (SDZ NKT 343), a potent human NK1 tachykinin receptor antagonist with good oral analgesic activity in chronic pain models” (J Med Chem, 1998).
# Columns and labels:
# Substance-P receptor [1] = molecular target: Substance-P receptor (Homo sapiens, UniProt P25103); test: In vitro binding affinity towards Tachykinin receptor 1 by measuring its ability to displace [3H]SP (0.6 nM) binding to membranes from Cos-7 cells transiently transfected with the hNK-1R; assay type: cell membranes
# Substance-P receptor [2] = molecular target: T1, Substance-P receptor (Cavia porcellus, UniProt P30547); test: Tachykinin receptor 1 antagonistic activity as inhibition of contractions evoked by 4 nM [Sar9,Met(O2)11]-SP in guinea pig ileum; assay type: functional, tissue-based
# In short: (§1)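 Guinea pig ileum contracted by [Sar9Met(O2)11]SP (4.0 nM), repeated at least five times until stable. Antagonist added 2 min before agonist; at least three concentrations, each tested three times. IC50 read from log10 concentration–response curve; mean ± SEM of three separate experiments.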
# Cavia porcellus [3] = test: In vivo inhibition of hyperalgesia at 30 mg/kg po dose and 3h after dosing in guinea pig; assay type: functional
# In short: (§2)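 Guinea pigs got 1% carrageenan (100 μL) intraplantar in one hind paw. Mechanical hyperalgesia was read 24 h later, before dosing. Compound was given orally at 30 mg/kg in 10% DMSO in 1% tragacanth or as a microemulsion. Readings were taken at intervals up to 6 h, and the value is percentage reversal of predose hyperalgesia.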
# Cavia porcellus [4] = species on record: Cavia porcellus; test: The effective dose of compound used to inhibit 30% of hyperalgesia in guinea pig; assay type: functional
# In short: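 Hyperalgesia was induced in guinea pigs with intraplantar 1% carrageenan (100 μL) in one hind paw. Mechanical hyperalgesia was assessed 24 h later, then oral doses were given in 10% DMSO/1% tragacanth or a microemulsion. ED30, the dose giving 30% inhibition of hyperalgesia, was taken from dose–response data 3 h after dosing (n = 3).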
# Substance-P receptor [5] = molecular target: T1, Substance-P receptor; test: Tested for Tachykinin receptor 1 […] activity by measuring its ability to inhibit contractions evoked by [Sar9,Met(O2)11]-SP (4 nM) in guinea pig ileum; assay type: functional, tissue-based; in short: as §1
# Cavia porcellus [6] = test: The compound was evaluated for its %inhibition of hyperalgesia at 30 mg/kg po dose and 1 hr after dosing; assay type: functional; in short: as §2
# T1 sequence (P30547 whole entry): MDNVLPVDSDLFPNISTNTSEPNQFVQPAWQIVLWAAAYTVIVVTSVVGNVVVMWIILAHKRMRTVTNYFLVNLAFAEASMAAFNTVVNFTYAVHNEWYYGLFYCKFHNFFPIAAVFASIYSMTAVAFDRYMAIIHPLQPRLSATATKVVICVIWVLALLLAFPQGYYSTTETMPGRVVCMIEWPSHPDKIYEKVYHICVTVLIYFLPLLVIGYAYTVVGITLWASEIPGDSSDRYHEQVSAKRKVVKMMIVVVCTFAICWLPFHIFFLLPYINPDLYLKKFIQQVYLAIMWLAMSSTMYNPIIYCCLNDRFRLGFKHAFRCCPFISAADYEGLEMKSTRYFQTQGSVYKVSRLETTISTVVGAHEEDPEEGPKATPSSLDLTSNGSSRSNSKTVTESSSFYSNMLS
# Chain of Substance-P receptor (Homo sapiens, UniProt P25103) (P25103 whole entry): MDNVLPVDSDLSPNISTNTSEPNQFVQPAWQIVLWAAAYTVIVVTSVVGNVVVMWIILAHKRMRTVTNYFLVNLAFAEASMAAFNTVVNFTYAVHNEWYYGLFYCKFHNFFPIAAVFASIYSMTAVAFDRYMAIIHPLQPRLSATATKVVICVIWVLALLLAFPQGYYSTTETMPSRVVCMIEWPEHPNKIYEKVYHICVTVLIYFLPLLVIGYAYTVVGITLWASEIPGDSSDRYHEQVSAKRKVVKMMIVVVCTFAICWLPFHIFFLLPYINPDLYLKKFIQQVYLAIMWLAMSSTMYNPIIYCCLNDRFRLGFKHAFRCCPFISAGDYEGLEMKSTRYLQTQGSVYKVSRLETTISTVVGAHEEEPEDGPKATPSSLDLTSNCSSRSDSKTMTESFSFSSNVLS
Ki (Substance-P receptor [1]) [nM],SMILES,also measured
,CN(Cc1ccccc1)C(=O)[C@H](Cc1ccccc1)NC(=O)[C@@H]1CCCN1C(=O)NCc1ccccc1Cl,IC50 (Substance-P receptor [1]): 590 nM
17.1,CN(Cc1cccc2ccccc12)C(=O)[C@H](Cc1ccccc1)NC(=O)[C@@H]1CCCN1C(=S)NCc1ccccc1Cl,
25.9,CN(Cc1ccccc1)C(=O)[C@H](Cc1ccccc1)NC(=O)[C@@H]1CCCN1/C(S)=N/Cc1c(Cl)cccc1Cl,
3.8,CNC(=O)c1ccccc1NC(=O)N1CCC[C@H]1C(=O)N[C@@H](Cc1ccc2ccccc2c1)C(=O)N(C)Cc1ccccc1,IC50 (Substance-P receptor [2]): 3 nM
,CN(CCc1ccccc1)C(=O)[C@H](Cc1ccccc1)NC(=O)[C@@H]1CCCN1C(=S)NCc1ccccc1Cl,IC50 (Substance-P receptor [1]): 2500 nM
29.4,CN(Cc1ccccc1)C(=O)[C@@H](NC(=O)[C@@H]1CCCN1C(=S)NCc1ccccc1Cl)C(c1ccccc1)c1ccccc1,
,O=C(NCCc1c[nH]c2ccccc12)[C@H](Cc1ccccc1)NC(=O)[C@@H]1CCCN1C(=S)NCc1ccccc1Cl,IC50 (Substance-P receptor [1]): 3700 nM
16.7,CN(Cc1ccccc1)C(=O)[C@H](Cc1c[nH]c2ccccc12)NC(=O)[C@@H]1CCCN1C(=S)NCc1ccccc1Cl,
36,CN(Cc1ccc2ccccc2c1)C(=O)[C@H](Cc1ccccc1)NC(=O)[C@@H]1CCCN1/C(S)=N/Cc1ccccc1Cl,
80,"CN(Cc1ccccc1)C(=O)[C@H](Cc1ccccc1)NC(=O)[C@@H]1CCCN1C(=S)Nc1ccccc1 (single isomer, unassigned)",
2.6,CN(Cc1ccccc1)C(=O)[C@H](Cc1ccc2ccccc2c1)NC(=O)[C@@H]1CCCN1C(=O)Nc1ccccc1O,
2.3,CN(Cc1ccccc1)C(=O)[C@H](Cc1ccc2ccccc2c1)NC(=O)[C@@H]1CCCN1C(=O)Nc1cccc([N+](=O)[O-])c1,
,CN(Cc1ccncc1)C(=O)[C@H](Cc1ccccc1)NC(=O)[C@@H]1CCCN1C(=S)NCc1ccccc1Cl,IC50 (Substance-P receptor [1]): 10000 nM
78.6,CN(Cc1ccccc1)C(=O)[C@H](Cc1ccccc1)NC(=O)[C@@H]1CCCN1C(=S)NCc1cc(C(F)(F)F)cc(C(F)(F)F)c1,
2.3,CN(Cc1ccccc1)C(=O)[C@H](Cc1ccc2ccccc2c1)NC(=O)[C@@H]1CCCN1C(=O)NCc1ccccc1Cl,
,Cc1ccccc1C/N=C(\S)N1CCC[C@H]1C(=O)N[C@@H](Cc1ccccc1)C(=O)N(C)Cc1ccccc1,IC50 (Substance-P receptor [1]): 410 nM
,CN(C(=O)[C@H](Cc1ccccc1)NC(=O)[C@@H]1CCCN1C(=S)NCc1ccccc1Cl)c1ccccc1,IC50 (Substance-P receptor [1]): 100000 nM
3.5,CN(Cc1ccccc1)C(=O)[C@H](Cc1ccc2ccccc2c1)NC(=O)[C@@H]1CCCN1C(=O)Nc1ccccc1F,
18.2,CN(Cc1ccccc1)C(=O)[C@H](Cc1ccc2ccccc2c1)NC(=O)[C@@H]1CCCN1C(=O)Nc1ccccc1C(F)(F)F,
29.9,CN(Cc1ccccc1)C(=O)[C@H](Cc1ccccc1)NC(=O)[C@@H]1CCCN1C(=S)NCc1ccccc1Cl,
7.2,CN(Cc1ccccc1)C(=O)[C@H](Cc1ccc(-c2ccccc2)cc1)NC(=O)[C@@H]1CCCN1/C(S)=N/Cc1ccccc1Cl,
,CN(Cc1ccccc1)C(=O)[C@@H](Cc1ccccc1)NC(=O)[C@H]1CCCN1C(=S)Nc1ccccc1Cl,IC50 (Substance-P receptor [1]): 3200 nM
4.7,CN(Cc1ccccc1)C(=O)[C@H](Cc1cn(C)c2ccccc12)NC(=O)[C@@H]1CCCN1/C(S)=N/Cc1ccccc1Cl,

Ki (Substance-P receptor [1]) [nM],SMILES,also measured
,CC(=O)Nc1ccccc1NC(=O)N1CCC[C@H]1C(=O)N[C@@H](Cc1ccc2ccccc2c1)C(=O)N(C)Cc1ccccc1,IC50 (Substance-P receptor [5]): 7.5 nM
13.7,CN(Cc1ccccc1)C(=O)[C@H](Cc1cccc2ccccc12)NC(=O)[C@@H]1CCCN1/C(S)=N/Cc1ccccc1Cl,
6.1,CN(C)C(=O)c1ccccc1NC(=O)N1CCC[C@H]1C(=O)N[C@@H](Cc1ccc2ccccc2c1)C(=O)N(C)Cc1ccccc1,
,CN(Cc1ccccc1)C(=O)[C@H](CCc1ccccc1)NC(=O)[C@@H]1CCCN1/C(S)=N/Cc1ccccc1Cl,IC50 (Substance-P receptor [1]): 206 nM
5,CN(Cc1ccccc1)C(=O)[C@H](Cc1ccc(Cl)c(Cl)c1)NC(=O)[C@@H]1CCCN1/C(S)=N/Cc1ccccc1Cl,
1.7,CN(Cc1ccccc1)C(=O)[C@H](Cc1ccc2ccccc2c1)NC(=O)[C@@H]1CCCN1C(=O)Nc1ccccc1CO,
27.2,CN(Cc1ccccc1)C(=O)[C@H](Cc1ccccc1)NC(=O)[C@@H]1CCCN1/C(S)=N/Cc1ccccc1C(F)(F)F,
26.9,CN(Cc1cc(C(F)(F)F)cc(C(F)(F)F)c1)C(=O)[C@H](Cc1ccccc1)NC(=O)[C@@H]1CCCN1C(=S)NCc1ccccc1Cl,
2.2,CN(Cc1ccccc1)C(=O)[C@H](Cc1ccc2ccccc2c1)NC(=O)[C@@H]1CCCN1C(=O)Nc1ccc(F)cc1,IC50 (Substance-P receptor [2]): 17.3 nM
172,CN(Cc1ccccc1)C(=O)[C@H](Cc1ccc2ccccc2c1)NC(=O)[C@@H]1CCCN1C(=O)Nc1ccccc1C(=O)O,
77.6,CN(Cc1ccccc1)C(=O)[C@H](Cc1ccccc1)NC(=O)[C@@H]1CCCN1/C(S)=N/Cc1ccccc1[N+](=O)[O-],
48,CN(CCc1c[nH]c2ccccc12)C(=O)[C@H](Cc1ccccc1)NC(=O)[C@@H]1CCCN1/C(S)=N/Cc1ccccc1Cl,
29.7,CN(Cc1ccccc1)C(=O)[C@H](Cc1ccccc1)NC(=O)[C@@H]1CCCN1C(=S)NCc1ccccc1Br,
,CN(Cc1ccccc1)C(=O)[C@H](Cc1ccccc1)NC(=O)[C@@H]1CCCN1C(=S)NCc1ccccc1F,IC50 (Substance-P receptor [1]): 290 nM
5,CN(Cc1ccccc1)C(=O)[C@H](Cc1ccc2ccccc2c1)NC(=O)[C@@H]1CCCN1C(=O)Nc1cccc(C(N)=O)c1,
38,CN(Cc1ccccc1)C(=O)[C@H](Cc1ccccc1)N(C)C(=O)[C@@H]1CCCN1/C(S)=N/Cc1ccccc1Cl,
0.3,COC(=O)c1ccccc1NC(=O)N1CCC[C@H]1C(=O)N[C@@H](Cc1ccc2ccccc2c1)C(=O)N(C)Cc1ccccc1,IC50 (Substance-P receptor [2]): 6 nM
,CN(Cc1ccccc1)C(=O)[C@H](Cc1ccc2ccccc2c1)NC(=O)[C@@H]1CCCN1C(=O)Nc1ccccc1N,IC50 (Substance-P receptor [2]): 21 nM
1010,CN(Cc1ccccc1)C(=O)[C@H](Cc1ccccc1)NC(=O)[C@@H]1CCCN1/C(S)=N/Cc1ccccc1,
1.7,CN(Cc1ccccc1)C(=O)[C@H](Cc1ccc2ccccc2c1)N(C)C(=O)[C@@H]1CCCN1C(=S)NCc1ccccc1Cl,
,CN(Cc1ccccc1)C(=O)[C@@H](Cc1ccccc1)NC(=O)[C@H]1CCCN1/C(S)=N/c1ccccc1Br,IC50 (Substance-P receptor [1]): 1000 nM
18.5,CN(Cc1ccccc1)C(=O)[C@H](Cc1ccccc1)NC(=O)[C@@H]1CCCN1C(=N)NCc1ccccc1Cl,
0.5,CN(Cc1ccccc1)C(=O)[C@H](Cc1ccc2ccccc2c1)NC(=O)[C@@H]1CCCN1C(=N)NCc1ccccc1Cl,

SMILES,Ki (Substance-P receptor [1]) [nM],also measured
CN(Cc1ccccc1)C(=O)[C@H](Cc1ccc2ccccc2c1)NC(=O)[C@@H]1CCCN1C(=O)Nc1ccccc1C#N,1.1,IC50 (Substance-P receptor [2]): 1 nM; inhibition in vivo at 30 mg/kg (Cavia porcellus [3]): 42%; ED30 (Cavia porcellus [4]): 2.1 mg/kg
CN(Cc1ccccc1)C(=O)[C@H](Cc1ccc2ccccc2c1)NC(=O)[C@@H]1CCCN1C(=O)Nc1cccc(C#N)c1,4.2,IC50 (Substance-P receptor [2]): 2.6 nM; inhibition in vivo at 30 mg/kg (Cavia porcellus [3]): 38%
COCc1ccccc1NC(=O)N1CCC[C@H]1C(=O)N[C@@H](Cc1ccc2ccccc2c1)C(=O)N(C)Cc1ccccc1,1,IC50 (Substance-P receptor [2]): 1.2 nM; inhibition in vivo at 30 mg/kg (Cavia porcellus [3]): 67%; ED30 (Cavia porcellus [4]): 1.2 mg/kg
CN(Cc1ccccc1)C(=O)[C@H](Cc1ccc2ccccc2c1)NC(=O)[C@@H]1CCCN1C(=O)Nc1ccccc1C(N)=O,0.8,IC50 (Substance-P receptor [2]): 1.9 nM; inhibition in vivo at 30 mg/kg (Cavia porcellus [3]): 35%; ED30 (Cavia porcellus [4]): 15.7 mg/kg
CN(Cc1ccccc1)C(=O)[C@H](Cc1ccc2ccccc2c1)NC(=O)[C@@H]1CCCN1C(=O)Nc1cccnc1,6.7,IC50 (Substance-P receptor [2]): 4.2 nM; inhibition in vivo at 30 mg/kg (Cavia porcellus [6]): 14%
CN(Cc1ccccc1)C(=O)[C@H](Cc1ccc2ccccc2c1)NC(=O)[C@@H]1CCCN1C(=O)Nc1ccccc1,0.88,IC50 (Substance-P receptor [2]): 5 nM; inhibition in vivo at 30 mg/kg (Cavia porcellus [3]): 26%
CN(Cc1ccccc1)C(=O)[C@H](Cc1ccc2ccccc2c1)NC(=O)[C@@H]1CCCN1C(=O)Nc1ccc(C#N)cc1,1.1,IC50 (Substance-P receptor [2]): 2.4 nM; inhibition in vivo at 30 mg/kg (Cavia porcellus [3]): 32%
CN(Cc1ccccc1)C(=O)[C@H](Cc1ccc2ccccc2c1)NC(=O)[C@@H]1CCCN1C(=O)Nc1cccc(F)c1,0.7,IC50 (Substance-P receptor [2]): 6.8 nM; inhibition in vivo at 30 mg/kg (Cavia porcellus [3]): 10%
